Source: ChEMBL document CHEMBL1151938, “Identification of a beta3-peptide HIV fusion inhibitor with improved potency in live cells” (Bioorg Med Chem Lett, 2009)

Columns and labels:
[1] = Cytotoxicity against human MT2 cells by MTT colorimetric method; assay type: cell-based
Procedure, shortened: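 Uninfected MT-2 cells cultured with a range of β-peptide concentrations, without virus. Viability read by MTT colorimetric assay. CC50 is the concentration giving 50% inhibition of MT-2 cell growth. Triplicate samples at each concentration.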

[2] = system: Human immunodeficiency virus 1; assay: Antiviral activity against HIV1 3B infected human MT2 cells assessed as cytoprotection after 5 days by MTT colorimetric method; assay type: functional, organism-based; conditions: Human immunodeficiency virus 1, 3B, MT2, 120 h
Procedure, shortened: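 MT-2 human T-cells plated with a range of β-peptide concentrations and cultured with wild-type HIV-1 IIIB for 5 days. Live cells measured by MTT reduction to formazan, read at 595 nm. EC50 is the peptide concentration giving 50% survival of infected cells. Triplicate samples at each concentration.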

[3] = Binding affinity to HIV1 gp41-GCN4-pIQI fusion protein IQN17; parameters: species or system Human immunodeficiency virus 1
Procedure, shortened: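 β-peptides labeled at the N-terminus with fluorescein-hexanoic acid NHS ester and tested in a direct fluorescence polarization assay against IQN17. IQN17 is a trimeric fusion of 17 gp41 N-terminal residues with a 29-residue isoleucine zipper. KD is taken at 50% binding of IQN17. Binding curves run in triplicate.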

[4] = Selectivity ratio of CC50 for human MT2 cells to EC50 for HIV1 3B infected human MT2 cells; assay type: ADME, cell-based; conditions: for selectivity ratio: MT2 cells and HIV1 3B infected MT2 cells, read-out: Ratio CC50/EC50
Procedure, shortened: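 Ratio of CC50 to EC50. CC50 comes from MTT viability of uninfected MT-2 cells given peptide alone. EC50 comes from MTT survival of MT-2 cells infected with HIV-1 IIIB after 5 days. Both curves used triplicate samples.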

Row | Compound | Kd [3] | CC50 [1] | EC50 [2] | selectivity ratio [4] | Ratio CC50/EC50 ([4]; mt2)
1 | enfuvirtide |  |  | 0.0375 µM |  | 
2 | CC[C@@](C)(CC(=O)N[C@H](CC(=O)O)CC(=O)NC(C)(C)CC(=O)NC(CC(=O)N[C@@H](CCN)CC(=O)NC(C)(C)CC(=O)N[C@H](CC(=O)NC(CC(=O)O)CC(=O)O)Cc1c[nH]c2ccccc12)Cc1cccc(C(F)(F)F)c1)NC(=O)CC(C)(C)NC(=O)C[C@@H](N)CCN (stereo partly specified) | 10.2 µM | 150 µM | 19 µM | 7.9 | 
3 | CC[C@@](C)(CC(=O)N[C@H](CC(=O)O)CC(=O)NC(C)(C)CC(=O)NC(CC(=O)N[C@@H](CCN)CC(=O)NC(C)(C)CC(=O)N[C@H](CC(=O)NC(CC(=O)O)CC(=O)O)Cc1c[nH]c2ccccc12)Cc1cccnc1)NC(=O)CC(C)(C)NC(=O)C[C@@H](N)CCN (stereo partly specified) | 104 µM | > 250 µM | > 250 µM |  | Not Active
4 | CC[C@@](C)(CC(=O)N[C@H](CC(=O)O)CC(=O)NC(C)(C)CC(=O)N[C@@H](CC(=O)N[C@@H](CCN)CC(=O)NC(C)(C)CC(=O)N[C@H](CC(=O)NC(CC(=O)O)CC(=O)O)Cc1c[nH]c2ccccc12)Cc1c[nH]c2ccccc12)NC(=O)CC(C)(C)NC(=O)C[C@@H](N)CCN | 16.5 µM | 100 µM | 56 µM | 1.8 | 
5 | CC[C@@](C)(CC(=O)N[C@H](CC(=O)O)CC(=O)NC(C)(C)CC(=O)NC(CC(=O)N[C@@H](CCN)CC(=O)NC(C)(C)CC(=O)N[C@H](CC(=O)NC(CC(=O)O)CC(=O)O)Cc1c[nH]c2ccccc12)Cc1ccccc1Cl)NC(=O)CC(C)(C)NC(=O)C[C@@H](N)CCN (stereo partly specified) | 13.3 µM | 31 µM | 8.8 µM | 3.5 | 

More lines, main results first:

Row | Kd [3] | Compound | CC50 [1] | EC50 [2] | selectivity ratio [4] | Ratio CC50/EC50 ([4]; mt2)
6 | 15.7 µM | CC[C@@](C)(CC(=O)N[C@H](CC(=O)O)CC(=O)NC(C)(C)CC(=O)NC(CC(=O)N[C@@H](CCN)CC(=O)NC(C)(C)CC(=O)N[C@H](CC(=O)NC(CC(=O)O)CC(=O)O)Cc1c[nH]c2ccccc12)Cc1cccc(F)c1)NC(=O)CC(C)(C)NC(=O)C[C@@H](N)CCN (stereo partly specified) | 50 µM | 18 µM |  | 
7 | 14.1 µM | CC[C@@](C)(CC(=O)N[C@H](CC(=O)O)CC(=O)NC(C)(C)CC(=O)NC(CC(=O)N[C@@H](CCN)CC(=O)NC(C)(C)CC(=O)N[C@H](CC(=O)NC(CC(=O)O)CC(=O)O)Cc1c[nH]c2ccccc12)Cc1ccc(I)cc1)NC(=O)CC(C)(C)NC(=O)C[C@@H](N)CCN (stereo partly specified) | 23 µM | 8.9 µM |  | 
8 | 12.2 µM | CC[C@@](C)(CC(=O)N[C@H](CC(=O)O)CC(=O)NC(C)(C)CC(=O)NC(CC(=O)N[C@@H](CCN)CC(=O)NC(C)(C)CC(=O)N[C@H](CC(=O)NC(CC(=O)O)CC(=O)O)Cc1c[nH]c2ccccc12)Cc1ccc2ccccc2c1)NC(=O)CC(C)(C)NC(=O)C[C@@H](N)CCN (stereo partly specified) | 23 µM | 8.2 µM |  | 
